Assays:
[1] = Half life in Sprague-Dawley rat at 1 mg/kg, iv and 2 mg/kg, po; type: ADME, organism-based; details: in vivo
Method in brief: (§1)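 Male Sprague-Dawley rats dosed 1 mg/kg iv and 2 mg/kg po; male beagle dogs and rhesus monkeys 0.2 mg/kg iv and 0.4 mg/kg po. Iv vehicle EtOH/PEG400/water 20:50:30 (rat) or 20:40:40 v/v/v (dog, monkey); oral vehicle Imwitor 742/Tween-80 1:1 w/w. Clearance, Vdss, t1/2, Cmax, F and dose-normalized oral AUC derived.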

[2] = Bioavailability in Sprague-Dawley rat at 1 mg/kg, iv and 2 mg/kg, po; type: ADME, organism-based; details: in vivo; method in brief: as §1
[3] = Ratio of drug level in brain to plasma in diet-induced obese rat at 0.3 mg/kg, po measured after 24 hrs of last dose on day 13; type: ADME, organism-based; design: dose 0.3 mg/kg, route oral; details: brain and plasma, read-out: BPR
Method in brief: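 Separate 13-day parallel pharmacokinetic study in DIO rats at 0.3 mg/kg. Plasma and brain exposures determined 24 h after the last dose. Brain/plasma ratio calculated.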

Rattus norvegicus = experiment: Dose normalized AUC in Sprague-Dawley rat assessed as per mg of plasma protein at 2 mg/kg, po; type: ADME, organism-based; design: dose 2 mg/kg, route oral; details: in vivo
[4] = Ratio of drug level in brain to plasma in diet-induced obese rat at 0.3 mg/kg, po measured after 18 hrs of last dose on day 13; type: ADME, organism-based; design: dose 0.3 mg/kg, route oral; details: brain and plasma, read-out: BPR
Method in brief: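 DIO rats dosed daily for 13 days at 0.3 mg/kg in the chronic efficacy study. Plasma and brain levels determined 18 h after the last dose. Brain/plasma exposure ratio calculated.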

[5] = Cmax in Beagle dog at 0.4 mg/kg, po; details: in vivo
[6] = Plasma clearance in Sprague-Dawley rat at 1 mg/kg, iv and 2 mg/kg, po; type: ADME, organism-based
Method in brief: (§2)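 Male Sprague-Dawley rats received 1 mg/kg iv and 2 mg/kg po. Male beagle dogs and rhesus monkeys received 0.2 mg/kg iv and 0.4 mg/kg po. The iv solution was EtOH/PEG400/water, 20:50:30 v/v/v for rats and 20:40:40 v/v/v for dogs and monkeys. The oral solution was Imwitor742/Tween-80 (1:1 w/w) for all species.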

[7] = Drug level in diet-induced obese rat plasma at 0.3 mg/kg, po measured after 18 hrs of last dose on day 13; type: ADME, organism-based; design: dose 0.3 mg/kg, route oral; details: read-out: Drug uptake
Method in brief: (§3)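 At end of 13-day chronic efficacy study in DIO rats dosed orally at 0.3 mg/kg, plasma and brain drug levels measured 18 h after last dose.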

[8] = Plasma concentration in dog at 1 mg/kg, iv administered for 30 mins; type: ADME, organism-based, Canis lupus familiaris; design: dose 1 mg/kg, route intravenous
Method in brief: (§4)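 Anesthetized dogs given iv infusions, each spread evenly over 30 min, at rising cumulative doses of 1, 3 and 10 mg/kg. Peak plasma levels were measured during each dose. Arterial pressure, heart rate and ECG intervals (PR, QRS, QTc) were monitored against vehicle-treated dogs.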

[9] = Oral bioavailability in rhesus monkey at 0.4 mg/kg; type: ADME, organism-based, Macaca mulatta; details: in vivo; method in brief: as §2
[10] = Drug level in P-gp deficient CF1 mouse brain at 1 mg/kg, iv measured after 4 hrs; type: ADME, organism-based; design: dose 1 mg/kg, route intravenous; details: read-out: Drug uptake
Method in brief: (§5)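 Single iv 1 mg/kg to wild-type and P-gp deficient CF-1 mice; parent levels in plasma and brain measured 4 h postdose; brain/plasma ratio calculated.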

[11] = Half life in Beagle dog at 0.2 mg/kg, iv; type: ADME, organism-based, Canis lupus familiaris; design: dose 0.2 mg/kg, route intravenous; details: in vivo; method in brief: as §1
[12] = Bioavailability in Beagle dog at 0.2 mg/kg, iv; type: ADME, organism-based, Canis lupus familiaris; details: in vivo; method in brief: as §1
[13] = Volume of distribution at steady state in Sprague-Dawley rat at 1 mg/kg, iv and 2 mg/kg, po; type: ADME, organism-based; details: in vivo, read-out: Vdss; method in brief: as §2
Canis familiaris = experiment: Dose normalized AUC in Beagle dog at 0.4 mg/kg, po; details: in vivo
[14] = Cmax in rhesus monkey at 0.4 mg/kg, po; type: ADME, organism-based, Macaca mulatta; design: dose 0.4 mg/kg, route oral; details: in vivo; method in brief: as §1
[15] = Half life in rhesus monkey at 0.4 mg/kg, po; type: ADME, organism-based, Macaca mulatta; design: dose 0.4 mg/kg, route oral; details: in vivo; method in brief: as §1
[16] = Plasma concentration in dog at 10 mg/kg, iv administered for 30 mins; type: ADME, organism-based, Canis lupus familiaris; design: dose 10 mg/kg, route intravenous; method in brief: as §4
[17] = Drug level in diet-induced obese rat brain at 0.3 mg/kg, po measured after 24 hrs of last dose on day 13; type: ADME, organism-based; design: dose 0.3 mg/kg, route oral; details: read-out: Drug uptake
Method in brief: (§6)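 Separate parallel 13-day pharmacokinetic study in DIO rats at 0.3 mg/kg; plasma and brain levels determined 24 h after last dose.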

[18] = Plasma concentration in dog at 3 mg/kg, iv administered for 30 mins; type: ADME, organism-based, Canis lupus familiaris; design: dose 3 mg/kg, route intravenous; method in brief: as §4
[19] = Drug level in diet-induced obese rat brain at 0.3 mg/kg, po measured after 18 hrs of last dose on day 13; type: ADME, organism-based; design: dose 0.3 mg/kg, route oral; details: read-out: Drug uptake; method in brief: as §3
[20] = Drug level in diet-induced obese rat plasma at 0.3 mg/kg, po measured after 24 hrs of last dose on day 13; type: ADME, organism-based; design: dose 0.3 mg/kg, route oral; details: read-out: Drug uptake; method in brief: as §6
[21] = Volume of distribution at steady state in Beagle dog at 0.2 mg/kg, iv; type: ADME, organism-based, Canis lupus familiaris; design: dose 0.2 mg/kg, route intravenous; details: in vivo, read-out: Vdss; method in brief: as §2
Rhesus monkey [22] = experiment: Dose normalized AUC in rhesus monkey at 0.4 mg/kg, po; type: ADME, organism-based, Macaca mulatta; design: dose 0.4 mg/kg, route oral; details: in vivo; method in brief: as §1
[23] = Drug level in wild type MDR1a-expressing mouse plasma at 1 mg/kg, iv measured after 4 hrs; type: ADME, organism-based; design: dose 1 mg/kg, route intravenous; details: read-out: Drug uptake; method in brief: as §5
[24] = Drug level in P-gp deficient CF1 mouse plasma at 1 mg/kg, iv measured after 4 hrs; type: ADME, organism-based; design: dose 1 mg/kg, route intravenous; details: read-out: Drug uptake; method in brief: as §5
[25] = Metabolic stability in bile-duct cannulated rat bile assessed as compound remaining at 2 mg/kg, po up to 72 hrs; type: ADME, organism-based; design: dose 2 mg/kg, route oral; details: read-out: Stability
Method in brief: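 [3H]-labelled compound formulated in Imwitor 742/Tween-80 (1:1), given orally at 2 mg/kg to bile duct-cannulated rats; bile, feces and urine collected over 72 h; radioactivity recovery and radioprofiles of parent and metabolites determined.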

[26] = Ratio of drug level in brain to plasma in P-gp deficient CF1 mouse at 1 mg/kg, iv measured after 4 hrs; type: ADME, organism-based; design: dose 1 mg/kg, route intravenous; details: brain and plasma, read-out: BPR
Method in brief: (§7)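 Single iv dose of 1 mg/kg given to wild-type and P-gp deficient CF-1 mice. Parent levels in plasma and brain determined 4 h postdose. Brain-to-plasma ratio calculated from these levels.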

[27] = Ratio of drug level in brain to plasma in wild type MDR1a-expressing mouse at 1 mg/kg, iv measured after 4 hrs; type: ADME, organism-based; design: dose 1 mg/kg, route intravenous; details: brain and plasma, read-out: BPR; method in brief: as §7
[28] = Drug level in wild type MDR1a-expressing mouse brain at 1 mg/kg, iv measured after 4 hrs; type: ADME, organism-based; design: dose 1 mg/kg, route intravenous; details: read-out: Drug uptake; method in brief: as §5
Rhesus monkey [29] = experiment: Volume of distribution at steady state in rhesus monkey at 0.4 mg/kg, po; type: ADME, organism-based, Macaca mulatta; design: dose 0.4 mg/kg, route oral; details: in vivo; method in brief: as §2
[30] = Cmax in Sprague-Dawley rat at 1 mg/kg, iv and 2 mg/kg, po; type: ADME, organism-based; details: in vivo; method in brief: as §1
[31] = Plasma clearance in Beagle dog at 0.2 mg/kg, iv; type: ADME, organism-based, Canis lupus familiaris; design: dose 0.2 mg/kg, route intravenous; method in brief: as §2
[32] = Plasma clearance in rhesus monkey at 0.4 mg/kg, po; type: ADME, organism-based, Macaca mulatta; design: dose 0.4 mg/kg, route oral; method in brief: as §2

CC1(C)C[C@@H](NC(=O)c2ccccc2O)c2cc(-c3ccc(Cl)cc3)c(-c3ccc(Cl)cc3Cl)nc2O1
half-life [1]: 1.9 h | bioavailability [2]: 1%

CC1(C)C[C@@H](NC(=O)c2ccccc2N)c2cc(-c3ccc(Cl)cc3)c(-c3ccc(Cl)cc3Cl)nc2O1
half-life [1]: 7.4 h | bioavailability [2]: 5%

Cc1cc(C(=O)N[C@@H]2CC(C)(C)Oc3nc(-c4ccc(Cl)cc4Cl)c(-c4ccc(Cl)cc4)cc32)n[nH]1
Kp at 24 h [3]: 0.55 | AUC (Rattus norvegicus): 11 µM·kg·h/mg | Kp at 18 h [4]: 0.63 | Cmax [5]: 150 nM | clearance [6]: 4.5 mL/min/kg | concentration at 18 h [7]: 180 nM | concentration at 0.5 h [8]: 1630 nM | bioavailability [9]: 46% | concentration at 4 h [10]: 1400 nM | half-life [11]: 60 h | half-life [1]: 8.5 h | bioavailability [12]: 65% | Vd [13]: 3 L/kg | AUC (Canis familiaris): 18 µM·kg·h/mg | Cmax [14]: 90 nM | half-life [15]: 15 h | concentration at 0.5 h [16]: 6960 nM | concentration at 24 h [17]: 74 nM | concentration at 0.5 h [18]: 3260 nM | concentration at 18 h [19]: 110 nM | concentration at 24 h [20]: 135 nM | Vd [21]: 5.7 L/kg | AUC (Rhesus monkey [22]): 6.1 µM·kg·h/mg | concentration at 4 h [23]: 410 nM | concentration at 4 h [24]: 300 nM | remaining at 72 h [25]: 30% | Kp at 4 h [26]: 4.66 | Kp at 4 h [27]: 0.66 | concentration at 4 h [28]: 270 nM | Vdss (Rhesus monkey [29]): 2.4 L/kg | Cmax [30]: 1030 nM | bioavailability [2]: 91% | clearance [31]: 1.1 mL/min/kg | CL/F [32]: 2.3 mL/min/kg

CC1(C)CC(NC(=O)CC(O)C(F)(F)F)c2cc(-c3ccc(Cl)cc3)c(-c3ccc(Cl)cc3Cl)nc2O1 (racemic) [N-[6-(4-CHLOROPHENYL)-7-(2,4-DICHLOROPHENYL)-2,2-DIMETHYL-3,4-DIHYDRO-2H-PYRANO[2,3-B]PYRIDINE-4-YL]-4,4,4-TRIFLUORO-3-HYDROXYBUTANAMIDE (DIASTEREOMERIC MIX)]
half-life [1]: 8.2 h | bioavailability [2]: 41%

CC(O)C(=O)NC1CC(C)(C)Oc2nc(-c3ccc(Cl)cc3Cl)c(-c3ccc(Cl)cc3)cc21 (single isomer, unassigned)
half-life [1]: 7.9 h | bioavailability [2]: 100%

— ChEMBL document CHEMBL1157794, “Discovery of N-[(4R)-6-(4-chlorophenyl)-7-(2,4-dichlorophenyl)-2,2-dimethyl-3,4-dihydro-2H-pyrano[2,3-b]pyridin-4-yl]-5-methyl-1H-pyrazole-3-carboxamide (MK-5596) as a novel cannabinoid-1 receptor (CB1R) inverse agonist for the treatment of obesity” (J Med Chem, 2010)
